Each block holds one compound with its values, some of them ahead of it.
Experiments:
[1] = target: Calcium/calmodulin-dependent protein kinase type II subunit gamma (Homo sapiens) (UniProt Q13555); experiment: Inhibition of human recombinant CaMK2g at 500 nM in presence of ATP by radiometric assay relative to control
[2] = target: T1, Ephrin type-A receptor 8 (Homo sapiens) (UniProt P29322); experiment: Inhibition of human recombinant EphA8 at 500 nM related to control ULK1
T1 sequence (whole entry): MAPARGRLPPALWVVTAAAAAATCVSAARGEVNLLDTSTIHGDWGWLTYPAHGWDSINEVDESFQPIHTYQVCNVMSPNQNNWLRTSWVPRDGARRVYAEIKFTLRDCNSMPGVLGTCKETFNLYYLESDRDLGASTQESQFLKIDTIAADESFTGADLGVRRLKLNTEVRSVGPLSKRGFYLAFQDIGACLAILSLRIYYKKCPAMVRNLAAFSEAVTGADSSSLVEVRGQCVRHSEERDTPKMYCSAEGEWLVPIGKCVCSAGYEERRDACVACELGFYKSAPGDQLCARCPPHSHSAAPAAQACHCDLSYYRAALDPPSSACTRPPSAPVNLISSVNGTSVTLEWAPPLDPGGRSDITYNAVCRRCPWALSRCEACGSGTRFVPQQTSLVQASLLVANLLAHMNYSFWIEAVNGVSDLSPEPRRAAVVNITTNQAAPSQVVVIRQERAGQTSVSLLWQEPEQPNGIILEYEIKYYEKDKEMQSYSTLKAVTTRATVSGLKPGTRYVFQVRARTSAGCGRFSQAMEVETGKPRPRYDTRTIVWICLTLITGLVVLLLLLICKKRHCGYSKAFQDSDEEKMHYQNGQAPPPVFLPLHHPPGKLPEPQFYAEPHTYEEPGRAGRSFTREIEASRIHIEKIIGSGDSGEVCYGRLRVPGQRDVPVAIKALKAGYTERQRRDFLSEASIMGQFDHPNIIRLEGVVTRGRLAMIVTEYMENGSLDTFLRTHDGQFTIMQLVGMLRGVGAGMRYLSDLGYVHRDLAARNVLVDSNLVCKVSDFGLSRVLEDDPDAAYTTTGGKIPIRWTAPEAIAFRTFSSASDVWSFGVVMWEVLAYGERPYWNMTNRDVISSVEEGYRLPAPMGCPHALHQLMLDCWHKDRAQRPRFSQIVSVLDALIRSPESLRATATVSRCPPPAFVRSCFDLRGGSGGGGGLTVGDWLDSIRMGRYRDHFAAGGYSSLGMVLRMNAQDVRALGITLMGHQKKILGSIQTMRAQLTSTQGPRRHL

[3] = target: LIM domain kinase 1 (Homo sapiens) (UniProt P53667); experiment: Inhibition of human recombinant LIMK1 at 500 nM in presence of ATP by radiometric assay relative to control
[4] = target: Serine/threonine-protein kinase ATR (Homo sapiens) (UniProt Q13535); experiment: Inhibition of human recombinant ATR at 40 nM in presence of ATP by radiometric assay relative to control
Outline: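 Panel of 327 recombinant human kinases, each assayed in vitro by radiometric activity assay in duplicate at a single inhibitor concentration per compound, chosen with reference to its ULK1 inhibition. Activity remaining was expressed as percent of vehicle control, and percent inhibition was calculated as 100 minus percent activity remaining.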

[5] = target: Fibroblast growth factor receptor 4 (Homo sapiens) (UniProt P22455); experiment: Inhibition of human recombinant FGFR4 at 40 nM in presence of ATP by radiometric assay relative to control
[6] = target: T2, SNF-related serine/threonine-protein kinase (Homo sapiens) (UniProt Q9NRH2); experiment: Inhibition of human recombinant SNRK at 40 nM related to control ULK1
T2 sequence (whole entry): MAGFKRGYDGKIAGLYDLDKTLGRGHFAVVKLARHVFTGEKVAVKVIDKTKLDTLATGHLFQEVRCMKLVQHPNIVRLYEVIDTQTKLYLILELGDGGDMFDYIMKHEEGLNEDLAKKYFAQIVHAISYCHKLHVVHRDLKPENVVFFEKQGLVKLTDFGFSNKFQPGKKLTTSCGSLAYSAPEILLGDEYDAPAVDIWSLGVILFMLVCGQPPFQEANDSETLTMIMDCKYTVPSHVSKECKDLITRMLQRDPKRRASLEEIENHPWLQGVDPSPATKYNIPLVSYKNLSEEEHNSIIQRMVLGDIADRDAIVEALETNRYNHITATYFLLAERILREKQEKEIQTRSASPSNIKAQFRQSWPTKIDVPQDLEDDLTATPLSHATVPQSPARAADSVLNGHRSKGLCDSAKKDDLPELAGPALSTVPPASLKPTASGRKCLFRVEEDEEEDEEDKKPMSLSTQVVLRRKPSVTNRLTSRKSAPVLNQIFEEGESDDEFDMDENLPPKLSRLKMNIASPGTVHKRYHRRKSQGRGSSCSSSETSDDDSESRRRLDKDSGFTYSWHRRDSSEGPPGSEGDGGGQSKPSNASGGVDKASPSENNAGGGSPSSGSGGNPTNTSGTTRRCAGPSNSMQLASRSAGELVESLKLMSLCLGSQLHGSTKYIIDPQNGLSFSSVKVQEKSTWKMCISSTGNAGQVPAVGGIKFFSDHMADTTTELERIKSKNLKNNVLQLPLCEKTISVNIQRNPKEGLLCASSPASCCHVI

[7] = target: Myosin light chain kinase, smooth muscle (Homo sapiens) (UniProt Q15746); experiment: Inhibition of human recombinant smMLCK at 15 nM in presence of ATP by radiometric assay relative to control
[8] = target: Casein kinase I isoform gamma-3 (Homo sapiens) (UniProt Q9Y6M4); experiment: Inhibition of human recombinant CK1g3 at 15 nM in presence of ATP by radiometric assay relative to control
Casein kinase I isoform gamma-3 (Homo sapiens), sequence (Q9Y6M4 whole entry, looked up, canonical isoform): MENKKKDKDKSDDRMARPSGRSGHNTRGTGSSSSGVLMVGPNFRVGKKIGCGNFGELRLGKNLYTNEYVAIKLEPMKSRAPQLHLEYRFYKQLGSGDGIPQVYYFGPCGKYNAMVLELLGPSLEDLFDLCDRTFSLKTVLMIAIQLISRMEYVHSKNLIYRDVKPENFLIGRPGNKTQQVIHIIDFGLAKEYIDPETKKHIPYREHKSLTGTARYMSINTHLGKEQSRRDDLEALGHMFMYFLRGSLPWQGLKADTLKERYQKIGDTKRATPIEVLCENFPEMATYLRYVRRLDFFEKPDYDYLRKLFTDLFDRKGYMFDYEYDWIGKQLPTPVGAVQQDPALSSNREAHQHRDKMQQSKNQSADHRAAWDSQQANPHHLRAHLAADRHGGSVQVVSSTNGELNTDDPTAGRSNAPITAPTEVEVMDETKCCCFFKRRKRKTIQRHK

Calcium/calmodulin-dependent protein kinase type II subunit gamma (Homo sapiens), sequence (Q13555 whole entry): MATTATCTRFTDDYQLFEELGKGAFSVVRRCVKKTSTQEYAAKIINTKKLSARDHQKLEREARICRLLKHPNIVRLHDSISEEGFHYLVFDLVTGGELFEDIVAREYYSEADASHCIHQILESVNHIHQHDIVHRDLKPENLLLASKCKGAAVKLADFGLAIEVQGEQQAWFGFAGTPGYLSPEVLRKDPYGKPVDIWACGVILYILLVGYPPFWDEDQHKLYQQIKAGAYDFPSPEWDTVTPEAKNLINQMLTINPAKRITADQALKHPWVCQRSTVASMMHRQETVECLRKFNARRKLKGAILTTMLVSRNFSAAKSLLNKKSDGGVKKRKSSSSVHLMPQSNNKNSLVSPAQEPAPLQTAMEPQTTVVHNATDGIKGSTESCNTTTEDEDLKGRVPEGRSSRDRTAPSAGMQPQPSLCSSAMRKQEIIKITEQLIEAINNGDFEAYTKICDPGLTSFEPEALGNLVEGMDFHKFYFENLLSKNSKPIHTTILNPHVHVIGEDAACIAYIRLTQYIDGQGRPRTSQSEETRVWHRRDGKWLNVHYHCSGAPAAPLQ
Serine/threonine-protein kinase ATR (Homo sapiens), sequence (Q13535 whole entry, looked up): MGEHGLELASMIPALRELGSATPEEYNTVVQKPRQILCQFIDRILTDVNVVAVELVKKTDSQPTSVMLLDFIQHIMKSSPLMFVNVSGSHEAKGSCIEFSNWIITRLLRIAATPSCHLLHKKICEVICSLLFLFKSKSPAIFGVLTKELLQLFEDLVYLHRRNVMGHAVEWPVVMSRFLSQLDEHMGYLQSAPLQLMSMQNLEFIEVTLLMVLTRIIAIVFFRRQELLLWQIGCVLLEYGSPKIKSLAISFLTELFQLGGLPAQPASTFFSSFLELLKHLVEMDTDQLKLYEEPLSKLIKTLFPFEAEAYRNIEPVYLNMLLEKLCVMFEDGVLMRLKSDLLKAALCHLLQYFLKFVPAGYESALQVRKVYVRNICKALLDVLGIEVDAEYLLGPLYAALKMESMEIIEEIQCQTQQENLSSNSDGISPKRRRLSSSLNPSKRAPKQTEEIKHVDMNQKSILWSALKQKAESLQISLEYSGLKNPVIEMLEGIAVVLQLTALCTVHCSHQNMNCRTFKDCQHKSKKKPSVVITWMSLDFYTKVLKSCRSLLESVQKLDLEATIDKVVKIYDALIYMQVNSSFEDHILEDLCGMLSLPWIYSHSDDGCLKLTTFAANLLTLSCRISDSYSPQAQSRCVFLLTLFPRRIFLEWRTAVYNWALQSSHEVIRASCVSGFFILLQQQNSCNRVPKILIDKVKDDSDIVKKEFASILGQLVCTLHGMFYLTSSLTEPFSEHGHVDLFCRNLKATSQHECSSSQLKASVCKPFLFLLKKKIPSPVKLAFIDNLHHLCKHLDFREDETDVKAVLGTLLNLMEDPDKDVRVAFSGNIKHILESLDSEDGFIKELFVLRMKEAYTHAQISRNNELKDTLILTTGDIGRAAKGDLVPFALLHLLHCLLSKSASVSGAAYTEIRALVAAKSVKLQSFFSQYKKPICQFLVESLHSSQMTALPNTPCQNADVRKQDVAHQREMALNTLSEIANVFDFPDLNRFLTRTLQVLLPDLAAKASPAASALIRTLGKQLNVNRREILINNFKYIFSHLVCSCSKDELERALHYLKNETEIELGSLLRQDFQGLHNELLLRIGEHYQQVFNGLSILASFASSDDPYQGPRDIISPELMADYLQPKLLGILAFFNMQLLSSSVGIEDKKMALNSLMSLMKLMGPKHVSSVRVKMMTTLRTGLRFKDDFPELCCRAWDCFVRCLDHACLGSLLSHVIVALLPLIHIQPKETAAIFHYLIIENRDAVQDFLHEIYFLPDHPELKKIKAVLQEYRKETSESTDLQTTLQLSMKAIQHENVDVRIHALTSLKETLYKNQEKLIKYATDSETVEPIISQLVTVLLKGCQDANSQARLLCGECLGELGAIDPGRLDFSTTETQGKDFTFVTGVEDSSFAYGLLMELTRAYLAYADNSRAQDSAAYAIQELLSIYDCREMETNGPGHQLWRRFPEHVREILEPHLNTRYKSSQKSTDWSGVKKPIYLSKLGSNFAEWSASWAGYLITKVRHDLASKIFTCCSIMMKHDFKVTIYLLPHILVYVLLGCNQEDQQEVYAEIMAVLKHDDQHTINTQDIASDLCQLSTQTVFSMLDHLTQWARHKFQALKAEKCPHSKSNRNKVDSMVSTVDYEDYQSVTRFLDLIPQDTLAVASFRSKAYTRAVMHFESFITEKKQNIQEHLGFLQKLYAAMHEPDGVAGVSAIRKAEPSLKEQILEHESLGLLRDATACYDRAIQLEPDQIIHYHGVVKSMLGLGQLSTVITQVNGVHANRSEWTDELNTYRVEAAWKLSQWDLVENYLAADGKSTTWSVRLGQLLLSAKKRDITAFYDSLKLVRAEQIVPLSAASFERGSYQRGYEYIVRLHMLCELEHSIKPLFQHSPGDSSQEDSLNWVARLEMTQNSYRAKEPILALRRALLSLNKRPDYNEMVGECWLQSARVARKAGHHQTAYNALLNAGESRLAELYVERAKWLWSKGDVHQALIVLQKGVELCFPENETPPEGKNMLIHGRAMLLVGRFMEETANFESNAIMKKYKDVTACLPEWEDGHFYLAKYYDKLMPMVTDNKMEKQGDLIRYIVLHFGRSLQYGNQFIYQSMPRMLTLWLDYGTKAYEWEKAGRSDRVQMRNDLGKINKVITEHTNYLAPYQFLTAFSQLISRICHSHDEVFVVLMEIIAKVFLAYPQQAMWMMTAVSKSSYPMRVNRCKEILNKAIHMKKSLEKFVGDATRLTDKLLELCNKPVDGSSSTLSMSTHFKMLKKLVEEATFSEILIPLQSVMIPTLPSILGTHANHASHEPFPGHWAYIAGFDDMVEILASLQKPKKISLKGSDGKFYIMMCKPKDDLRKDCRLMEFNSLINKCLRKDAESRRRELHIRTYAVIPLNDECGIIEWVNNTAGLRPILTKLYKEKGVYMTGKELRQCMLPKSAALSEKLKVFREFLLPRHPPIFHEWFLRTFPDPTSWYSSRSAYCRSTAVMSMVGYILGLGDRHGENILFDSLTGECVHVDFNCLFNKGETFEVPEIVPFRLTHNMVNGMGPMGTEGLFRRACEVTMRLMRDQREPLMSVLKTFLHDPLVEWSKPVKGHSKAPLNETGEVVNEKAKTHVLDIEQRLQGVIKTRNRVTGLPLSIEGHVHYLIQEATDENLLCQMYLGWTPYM
LIM domain kinase 1 (Homo sapiens), sequence (P53667 whole entry, looked up, the tested form may be a part): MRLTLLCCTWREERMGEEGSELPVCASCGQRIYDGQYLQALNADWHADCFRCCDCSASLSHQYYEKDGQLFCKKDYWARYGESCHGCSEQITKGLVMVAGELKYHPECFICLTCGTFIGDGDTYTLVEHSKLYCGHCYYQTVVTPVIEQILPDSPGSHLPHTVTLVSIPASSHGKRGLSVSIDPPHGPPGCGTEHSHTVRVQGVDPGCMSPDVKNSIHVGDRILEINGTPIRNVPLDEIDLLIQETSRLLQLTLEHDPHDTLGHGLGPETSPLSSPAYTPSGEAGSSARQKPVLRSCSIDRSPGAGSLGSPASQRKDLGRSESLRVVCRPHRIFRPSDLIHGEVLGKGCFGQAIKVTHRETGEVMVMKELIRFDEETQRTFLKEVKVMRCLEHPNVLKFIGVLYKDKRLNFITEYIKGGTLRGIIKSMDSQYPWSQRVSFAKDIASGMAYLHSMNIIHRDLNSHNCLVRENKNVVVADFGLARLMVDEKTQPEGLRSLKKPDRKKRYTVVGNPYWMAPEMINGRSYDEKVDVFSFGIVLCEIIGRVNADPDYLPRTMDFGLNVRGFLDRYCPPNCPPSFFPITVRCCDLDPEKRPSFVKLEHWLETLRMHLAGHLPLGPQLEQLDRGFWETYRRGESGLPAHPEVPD
Fibroblast growth factor receptor 4 (Homo sapiens), sequence (P22455 22-802 limits assumed): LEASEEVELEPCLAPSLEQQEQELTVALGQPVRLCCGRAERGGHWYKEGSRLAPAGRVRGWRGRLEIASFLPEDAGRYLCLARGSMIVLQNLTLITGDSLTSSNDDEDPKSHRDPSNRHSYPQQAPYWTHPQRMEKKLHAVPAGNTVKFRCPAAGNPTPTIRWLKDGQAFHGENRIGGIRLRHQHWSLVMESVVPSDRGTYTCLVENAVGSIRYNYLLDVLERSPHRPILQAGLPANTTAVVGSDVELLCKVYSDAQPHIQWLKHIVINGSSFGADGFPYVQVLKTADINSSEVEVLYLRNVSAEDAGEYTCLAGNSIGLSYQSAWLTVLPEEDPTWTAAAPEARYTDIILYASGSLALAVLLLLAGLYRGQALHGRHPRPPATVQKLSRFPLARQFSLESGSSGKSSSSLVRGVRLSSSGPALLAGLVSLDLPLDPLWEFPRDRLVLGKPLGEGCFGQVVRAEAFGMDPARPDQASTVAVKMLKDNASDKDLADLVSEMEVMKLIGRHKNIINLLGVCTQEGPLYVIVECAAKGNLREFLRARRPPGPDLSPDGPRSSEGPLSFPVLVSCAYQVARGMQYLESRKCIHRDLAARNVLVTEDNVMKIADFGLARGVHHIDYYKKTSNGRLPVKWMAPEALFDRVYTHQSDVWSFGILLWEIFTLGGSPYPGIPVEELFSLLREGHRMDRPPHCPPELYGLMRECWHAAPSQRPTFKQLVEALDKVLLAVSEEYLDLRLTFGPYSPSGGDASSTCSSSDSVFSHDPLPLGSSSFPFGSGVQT

inhibition [1]: 2%
fold change (FC) [2]: 0.03
inhibition [3]: 2%
SMILES: CNC(=O)c1ccccc1Oc1nc(Nc2cc(OC)c(OC)c(OC)c2)ncc1Br

inhibition [4]: 0%
inhibition [5]: 0%
fold change (FC) [6]: 0
SMILES: O=C(N[C@@H](C1CC1)C(F)(F)F)c1cc(-c2cnn3cc(-c4ccc(F)cc4)cnc23)cs1

inhibition [7]: 0%
inhibition [8]: 3%
SMILES: CC(C)[C@H](NC(=O)c1cc(-c2cnn3cc(-c4ccc(OCCN5CCCCC5)cc4)cnc23)cs1)C(F)(F)F
